Results published in the array DNA melting data of Ke et al. (doi:10.1101/2024.01.08.574731).

Columns and labels:
[1] = folding enthalpy; higher = less favourable; fluorescence melt of hairpins on a sequencing array, two-state fit; conditions: sodium 0.088 M
How it was run: (§1)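 Folding enthalpy and melting temperature come from bootstrapped two-state fits to Cy3 fluorescence of library hairpins carrying annealed Cy3 and quencher oligos on a sequenced MiSeq flow cell. Imaging was done in 50 mM Na-HEPES pH 8.0, 25 mM NaCl, stepping by 2.5 °C up to 60 °C, and signals were normalised to pre-quench Cy3 and to control constructs. Results of four replicates were combined by inverse variance, and fitted temperatures were raised by 9.35 °C to match UV melts.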

[2] = melting temperature; fluorescence melt of hairpins on a sequencing array, two-state fit, raised by 9.35 °C to match UV melts; conditions: sodium 0.088 M
How it was run: as §1

Sequence | folding enthalpy [1] | Tm [2]
GACTGCGAAAGCACCGTC ((((((....)))..))) | -10.7 kcal/mol | 37.6 °C
GTACATCGAAAGATTTAC (((.(((....))).))) | -17.8 kcal/mol | 35 °C
GCCCTAGCGAAAGCTGGC (((..(((....)))))) | -13.7 kcal/mol | 48 °C
GGCAAACGAAAGTTGGCC (((.(((....))).))) | -43.9 kcal/mol | 60.2 °C
GCCAGTGGAAACGCTGGC (((((.(....).))))) | -41.8 kcal/mol | 61 °C
GCAAAGCGAAAGCATTGC ((((.((....)).)))) | -21.1 kcal/mol | 58.9 °C
GCCCACGGAAACGCAGGC (((..((....))..))) | -17.8 kcal/mol | 39.6 °C
GGTAACGGAAACGTTGCC ((.((((....)))).)) | -50.5 kcal/mol | 53.8 °C
GATCGGATCACCGATC ((((((....)))))) | -34 kcal/mol | 57.5 °C
GCTGACGAAAGTCCGAGC ((((((....)))..))) | -17.6 kcal/mol | 37.6 °C
GAAATGCGAAAGCACTTC (((.(((....))).))) | -17.1 kcal/mol | 40.7 °C
GATCTGACCTCAGATC ((((((....)))))) | -38.9 kcal/mol | 49.3 °C
GATCGGTCTCCCGATC ((((((....)))))) | -41 kcal/mol | 56.1 °C
GCTGTTCGAAAGAAAGC (((.(((....)))))) | -15.6 kcal/mol | 36.7 °C
CGTGCGGAAACGCCGACG ((((((....)))..))) | -15.6 kcal/mol | 44.5 °C
GTTATTGGAAACAGTAAC ((((.((....)).)))) | -27.5 kcal/mol | 33.4 °C
GTCGCAGGAAACTGTGGC (.(.(((....))).).) | -29.9 kcal/mol | 42.8 °C
GAAGTGGGAAACCATTTC (((.(((....))).))) | -30.7 kcal/mol | 36.6 °C
GATCCGTTTCGGATC ((((((...)))))) | -38 kcal/mol | 63 °C
GATCAAAACATTGATC ((((((....)))))) | -31.7 kcal/mol | 42.3 °C
CCGAAGAAATTCGG (((((....))))) | -19.2 kcal/mol | 46.9 °C
GATCGTCGTACGATC ((((((...)))))) | -29.3 kcal/mol | 60.4 °C
GGGGGCGAAAGCCCTCCC ((((((....)))..))) | -9.75 kcal/mol | 51.9 °C

Sequence | folding enthalpy [1] | Tm [2]
GCCGCGCGAAAGCACCGC ((.(.((....)).).)) | -13.8 kcal/mol | 46.5 °C
GTCATCTCGAAAGAGGAC (((..(((....)))))) | -20.9 kcal/mol | 39.4 °C
GTGGCCGAAAGGCATCAC ((((((....)))..))) | -11.8 kcal/mol | 39.5 °C
GCTACGCGAAAGCGCCGC ((..(((....)))..)) | -10.9 kcal/mol | 36.8 °C
GTCACCGGAAACAGTGAC (((((.(....).))))) | -32.4 kcal/mol | 44.9 °C
GATGAGCGAAAGCTATC (((.(((....)))))) | -14.7 kcal/mol | 35.1 °C
GCCCCACGAAAGTGGGC (((.(((....)))))) | -10.9 kcal/mol | 65.5 °C
GGTAGCGAAAGCTCTACC ((((((....)))..))) | -16.4 kcal/mol | 38.1 °C
GTTATGCGAAAGCAAAC (((.(((....)))))) | -14.3 kcal/mol | 36.5 °C
GTCGAACGAAAGTTAGAC (((.(((....))).))) | -33.1 kcal/mol | 52.6 °C
GCGTATGAAAATACGC ((((((....)))))) | -36 kcal/mol | 63 °C
GATCTTAAGAAGATC ((((((...)))))) | -25.5 kcal/mol | 40.5 °C
GCGTCTCGACGC ((((....)))) | -26.9 kcal/mol | 68.6 °C
GTCGAGTCGAAAGACGAC (((..(((....)))))) | -10.7 kcal/mol | 47 °C
GACTGGGGAAACTCAGTC (((((.(....).))))) | -40.5 kcal/mol | 49.9 °C
GTTTGGGCGAAAGCCAAC (((..(((....)))))) | -10.8 kcal/mol | 36.1 °C
CGCCATCGGAAACGAGCG (((..(((....)))))) | -18.1 kcal/mol | 37 °C
GGCACACGAAAGTGAGCC (((.(((....))).))) | -38.1 kcal/mol | 63.5 °C
GATCGCGTGTGCGATC ((((((....)))))) | -29.3 kcal/mol | 68.5 °C
GTGATCCGAAAGGAACAC (((.(((....))).))) | -27.5 kcal/mol | 53.6 °C
GCCCATCGAAAGATTGGC (((.(((....))).))) | -27.3 kcal/mol | 47.8 °C
GGCACCGAAAGGTAGGCC ((((((....)))..))) | -29.7 kcal/mol | 52.7 °C
GATCATGTTTATGATC ((((((....)))))) | -39.1 kcal/mol | 50 °C

Sequence | folding enthalpy [1] | Tm [2]
GATCATGTGCATGATC ((((((....)))))) | -32.3 kcal/mol | 50.3 °C
GCAGAGACGAAAGTCTGC (((..(((....)))))) | -19.6 kcal/mol | 51.7 °C
GCTTGGCGAAAGCCTCGC ((..(((....)))..)) | -17.4 kcal/mol | 41.8 °C
GCGGTGCGAAAGCTTCGC (((..((....))..))) | -16.4 kcal/mol | 58.2 °C
GGGCTAGGAAACTAACCC (((.(((....))).))) | -31.5 kcal/mol | 39.2 °C
GACAGCGAAAGCTTCGTC ((((((....)))..))) | -13 kcal/mol | 43.9 °C
GTAAGCGAAAGCTCTAC ((((((....))).))) | -11.9 kcal/mol | 32.2 °C
GCACTGCGAAAGCATCGC ((..(((....)))..)) | -12.8 kcal/mol | 39.5 °C
GGTGATCGAAAGATAACC (((.(((....))).))) | -29.5 kcal/mol | 47.7 °C
CGCCTACGGAAACGTGCG (((..(((....)))))) | -23.2 kcal/mol | 39.4 °C
GCCATCGAAAGATTTGGC ((((((....)))..))) | -24.1 kcal/mol | 41.3 °C
GCCTCAGGAAACTGGGGC (((.(((....))).))) | -41.9 kcal/mol | 56 °C
GATCGCAAGAGCGATC ((((((....)))))) | -34 kcal/mol | 67.8 °C
GAGCCCGAAAGGGGACTC ((((((....)))..))) | -18.9 kcal/mol | 47.8 °C
GTCCTCGAAAGAGTTGAC ((((((....)))..))) | -10.7 kcal/mol | 31.2 °C
GTATGGCGAAAGCCGTAC (((.(((....))).))) | -25.9 kcal/mol | 56.9 °C
GAATACGAAAGTATATTC ((((((....)))..))) | -15.9 kcal/mol | 26.8 °C
GTAAACCGAAAGGTATAC (((.(((....))).))) | -25.1 kcal/mol | 40.5 °C
GGGTGTGGAAACATACCC ((((.((....)).)))) | -45.6 kcal/mol | 52.1 °C
GATTGCCGAAAGGCATC (((.(((....)))))) | -10.3 kcal/mol | 44.6 °C
GGATACGAAAGTAGCTCC ((((((....)))..))) | -12.7 kcal/mol | 37.1 °C
GACACACGAAAGTGCGTC (((.(((....))).))) | -45.2 kcal/mol | 54.5 °C
CGGATCGGAAACGAGCCG (((.(((....))).))) | -47.4 kcal/mol | 65.4 °C
